Three compounds from ChEMBL document CHEMBL6083196, “Synthesis and cytotoxic activity of madecassic acid-silybin conjugate compounds in liver cancer cells” (2024) can be followed below.

Test [1] has as its system HepG2. Nature of the test: Induction of apoptosis in human HepG2 cells assessed as viable cells at GI50 incubated for 24 hrs by Annexin V-FITC/PI staining based flow cytometry (reference value: 88.62 %). Format: functional. Background: A flow cytometer gives signals particle by particle.
In test [2] the test system is HepG2. Nature of the test: Induction of apoptosis in human HepG2 cells assessed as fold change in caspase-3 level at 3 times GI50 incubated for 6 hrs by colorimetric assay relative to control. It is filed as functional. The gist of the method: (§1)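 Lysates taken from HepG2 cells 1, 6 or 24 h after treatment at 0.3×, 1× or 3× GI50. Lysis on ice for 10 min, then 10 000 × g spin; protein measured by Bradford. 80 μg protein incubated with DTT and DEVD-pNA substrate for 1 h at 37 °C, in triplicate; absorbance read at 405 nm. Result expressed as fold change versus untreated cells. Camptothecin 0.5 μM as control; mean and SE reported.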

Another test deals with Huh-7. Nature of the test: Cytotoxicity against human Huh-7 cells incubated for 96 hrs by MTT assay. It is filed as functional. The gist of the method:
(§2)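 Cells grown in DMEM with 10% FBS and 1% antibiotic at 37 °C, 5% CO2. Trypsinised, seeded at 3 × 10^4 cells per mL, treated over an eight-point titration for 96 h. MTT (0.5 mg mL−1) added for 4 h at 37 °C, formazan dissolved in DMSO, absorbance read at 570 nm. GI50 is the concentration halving the MTT signal versus untreated control. Ellipticine served as reference; n ≥ 3 repeats.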
Background: Tetrazolium assays rely on reduction of a dye to a coloured formazan, in cell work by metabolically active cells.

Test [3] deals with HepG2. Nature of the test: Induction of apoptosis in human HepG2 cells assessed as fold change in caspase-3 level at 0.3 times GI50 incubated for 6 hrs by colorimetric assay relative to control. Format: functional. The gist of the method:
as §1

Test [4] deals with HepG2. Nature of the test: Induction of apoptosis in human HepG2 cells assessed as fold change in caspase-3 level at GI50 incubated for 24 hrs by colorimetric assay relative to control. It is filed as functional. The gist of the method:
as §1

The test system of test [5] is HepG2. Nature of the test: Induction of apoptosis in human HepG2 cells assessed as fold change in caspase-3 level at 0.3 times GI50 incubated for 24 hrs by colorimetric assay relative to control. Format: functional. The gist of the method: as §1
For test [6], the system named is HepG2. Nature of the test: Cytotoxicity against human HepG2 cells incubated for 96 hrs by MTT assay. Format: functional. The gist of the method: as §2
Test [7] relates to HepG2. Kind of test: Induction of cell cycle arrest in human HepG2 cells assessed as accumulation at G2/M phase at IC50 incubated for 24 hrs by PI staining based flow cytometry (reference value: 27.69 %). It is filed as functional.
Test [8] deals with HepG2. Nature of the test: Induction of apoptosis in human HepG2 cells assessed as fold change in caspase-3 level at GI50 incubated for 1 hr by colorimetric assay relative to control. Format: functional. An outline of the steps:
as §1

Test [9] has as its system HepG2. Kind of test: Induction of cell cycle arrest in human HepG2 cells assessed as accumulation at G0/G1 phase at IC50 incubated for 24 hrs by PI staining based flow cytometry (reference value: 24.63 %). It is filed as functional.
Test [10] deals with HepG2. Nature of the test: Induction of apoptosis in human HepG2 cells assessed as early apoptotic cells at GI50 incubated for 24 hrs by Annexin V-FITC/PI staining based flow cytometry (reference value: 2.98 %). Format: functional.
Test [11] concerns HepG2. Nature of the test: Induction of cell cycle arrest in human HepG2 cells assessed as accumulation at S phase at IC50 incubated for 24 hrs by PI staining based flow cytometry (reference value: 46.83 %). It is filed as functional.
Test [12] deals with HepG2. Nature of the test: Induction of apoptosis in human HepG2 cells assessed as fold change in caspase-3 level at 3 times GI50 incubated for 1 hr by colorimetric assay relative to control. It is filed as functional. The gist of the method: as §1
The subject of test [13] is HepG2. Nature of the test: Induction of apoptosis in human HepG2 cells assessed as viable cells at 3 times GI50 incubated for 24 hrs by Annexin V-FITC/PI staining based flow cytometry (reference value: 88.62 %). Format: functional.
Test [14] has as its system HepG2. Kind of test: Induction of apoptosis in human HepG2 cells assessed as early apoptotic cells at 3 times GI50 incubated for 24 hrs by Annexin V-FITC/PI staining based flow cytometry (reference value: 2.98 %). Format: functional.
Test [15] relates to HepG2. Kind of test: Induction of apoptosis in human HepG2 cells assessed as fold change in caspase-3 level at 0.3 times GI50 incubated for 1 hr by colorimetric assay relative to control. It is filed as functional. The gist of the method:
as §1

For test [16], the system named is HepG2. Kind of test: Induction of cell cycle arrest in human HepG2 cells assessed as accumulation at G2/M phase at 3 times IC50 incubated for 24 hrs by PI staining based flow cytometry (reference value: 27.69 %). Format: functional.
Test [17] relates to HepG2. Nature of the test: Induction of cell cycle arrest in human HepG2 cells assessed as accumulation at G0/G1 phase at 3 times IC50 incubated for 24 hrs by PI staining based flow cytometry (reference value: 24.63 %). It is filed as functional.
The nature of test [18]: Cytotoxicity against human Huh-7R cells incubated for 96 hrs by MTT assay. It is filed as functional. An outline of the steps: as §2
In test [19] the test system is HepG2. Kind of test: Induction of apoptosis in human HepG2 cells assessed as fold change in caspase-3 level at GI50 incubated for 6 hrs by colorimetric assay relative to control. It is filed as functional. An outline of the steps:
as §1

The subject of test [20] is HepG2. Nature of the test: Induction of cell cycle arrest in human HepG2 cells assessed as accumulation at S phase at 3 times IC50 incubated for 24 hrs by PI staining based flow cytometry (reference value: 46.83 %). It is filed as functional.
Test [21] deals with HepG2. Kind of test: Induction of apoptosis in human HepG2 cells assessed as necrotic cells at GI50 incubated for 24 hrs by Annexin V-FITC/PI staining based flow cytometry (reference value: 5.34 %). Format: functional.
For test [22], the system named is HepG2. Kind of test: Induction of apoptosis in human HepG2 cells assessed as necrotic cells at 3 times GI50 incubated for 24 hrs by Annexin V-FITC/PI staining based flow cytometry (reference value: 5.34 %). Format: functional.
Test [23] relates to HepG2. Nature of the test: Induction of apoptosis in human HepG2 cells assessed as fold change in caspase-3 level at 3 times GI50 incubated for 24 hrs by colorimetric assay relative to control. It is filed as functional. The gist of the method: as §1
The subject of test [24] is HepG2. Nature of the test: Induction of apoptosis in human HepG2 cells assessed as late apoptotic cells at GI50 incubated for 24 hrs by Annexin V-FITC/PI staining based flow cytometry (reference value: 3.06 %). Format: functional.
The subject of a further test is Hep 3B2. Nature of the test: Cytotoxicity against human Hep3B cells incubated for 96 hrs by MTT assay. It is filed as functional. The gist of the method:
as §2

The subject of test [25] is HepG2. Kind of test: Induction of apoptosis in human HepG2 cells assessed as late apoptotic cells at 3 times GI50 incubated for 24 hrs by Annexin V-FITC/PI staining based flow cytometry (reference value: 3.06 %). It is filed as functional.
The subject of test [26] is HepG2. Nature of the test: Induction of apoptosis in human HepG2 cells assessed as necrotic cells incubated for 24 hrs by Annexin V-FITC/PI staining based flow cytometry (reference value: 5.34 %). Format: functional.
The test system of test [27] is HepG2. Kind of test: Induction of apoptosis in human HepG2 cells assessed as fold change in caspase-3 level at 0.5 uM incubated for 1 hr by colorimetric assay relative to control.
Test [28] relates to HepG2. Kind of test: Induction of apoptosis in human HepG2 cells assessed as fold change in caspase-3 level at 0.5 uM incubated for 24 hrs by colorimetric assay relative to control.
Test [29] concerns HepG2. Kind of test: Induction of apoptosis in human HepG2 cells assessed as late apoptotic cells incubated for 24 hrs by Annexin V-FITC/PI staining based flow cytometry (reference value: 3.06 %). Format: functional.
In test [30] the test system is HepG2. Nature of the test: Induction of apoptosis in human HepG2 cells assessed as fold change in caspase-3 level at 0.5 uM incubated for 6 hrs by colorimetric assay relative to control.
Test [31] has as its system HepG2. Kind of test: Induction of apoptosis in human HepG2 cells assessed as viable cells incubated for 24 hrs by Annexin V-FITC/PI staining based flow cytometry (reference value: 88.62 %). Format: functional.
The subject of test [32] is HepG2. Kind of test: Induction of apoptosis in human HepG2 cells assessed as early apoptotic cells incubated for 24 hrs by Annexin V-FITC/PI staining based flow cytometry (reference value: 2.98 %). Format: functional.

As for `COc1cc([C@H]2Oc3cc([C@H]4Oc5cc(O)cc(O)c5C(=O)[C@@H]4OC(=O)CNC(=O)[C@]45CC[C@@H](C)[C@H](C)[C@H]4C4=CC[C@@H]6[C@@]7(C)C[C@@H](OC(C)=O)[C@H](OC(C)=O)[C@@](C)(COC(C)=O)[C@@H]7[C@H](O)C[C@@]6(C)[C@]4(C)CC5)ccc3O[C@@H]2CO)ccc1O`, the Activity in the test on HepG2 [1] is given as 71.11%; in the test with HepG2 [7] it was 9.78%; in the test with HepG2 [9], 26.72%; in the test with HepG2 [10], 10.65%; in the test on HepG2 [11], 61.09%; in the test with HepG2 [13] it was 84%. The Activity in the test on HepG2 [14] is 1.28%; with HepG2 [16], 11.8%; with HepG2 [17], 27.07%; with HepG2 [20], 60.41%; with HepG2 [21] it was 13.32%; with HepG2 [22], 13.81%. In addition, the Activity was 4.92% with HepG2 [24] and 0.91% with HepG2 [25]. Moreover, the “fold change (FC)” value in the test with HepG2 [2] is given as 1.27; with HepG2 [3], 0.76; in the test on HepG2 [4] it was 1.86; in the test with HepG2 [5], 1.62; in the test on HepG2 [8], 0.76; in the test with HepG2 [12] it was 1.69. The entries for the “fold change (FC)” value in the test with HepG2 [15], in the test on HepG2 [19] and in the test with HepG2 [23] were 0.59, 1.09 and 1.37, respectively. Also, the GI50 (usually the concentration giving 50% growth inhibition) was 13.8 µM in the test on Huh-7, 32.5 µM in the test on HepG2 [6], 14.2 µM in [18] and 9.61 µM in the test with Hep 3B2.

For `CC[C@@]1(O)C(=O)OCc2c1cc1n(c2=O)Cc2cc3ccccc3nc2-1` [CAMPTOTHECIN], the Activity is on record as 3.85% in the test on HepG2 [26], 2.3% with HepG2 [29], 79.08% with HepG2 [31] and 14.78% in the test on HepG2 [32]. Further, the “fold change (FC)” value turned out to be 1.94 with HepG2 [27], 2.19 with HepG2 [28] and 2.21 in the test on HepG2 [30].

Turning to `C[C@H]1[C@H](C)CC[C@]2(C(=O)O)CC[C@]3(C)C(=CC[C@@H]4[C@@]5(C)C[C@@H](O)[C@H](O)[C@@](C)(CO)[C@@H]5[C@H](O)C[C@]43C)[C@H]12` [MADECASSIC ACID], the Activity with HepG2 [1] was determined as 80.48%; in the test with HepG2 [7], 21.51%; with HepG2 [9] it was 19.29%; with HepG2 [10] it was 9%; with HepG2 [11] it was 58.52%; with HepG2 [13], 72.03%. Further, the Activity in the test with HepG2 [14] is given as 13.37%; with HepG2 [16] it was 20.71%; in the test with HepG2 [17] it was 54.22%; with HepG2 [20] it was 24.25%; with HepG2 [21], 6.23%; in the test on HepG2 [22] it was 8.44%. In addition, the Activity with HepG2 [24] was 4.29%; in the test on HepG2 [25], 6.16%. The “fold change (FC)” value in the test with HepG2 [2] is on record as 1.71; with HepG2 [3], 0.81; with HepG2 [4], 0.68; in the test with HepG2 [5], 0.99; in the test with HepG2 [8] it was 0.94; with HepG2 [12], 0.97. The “fold change (FC)” value with HepG2 [15] was 0.74; in the test with HepG2 [19], 1.16; in the test with HepG2 [23] it was 0.54. Moreover, the concentration for 50% growth inhibition (GI50) in the test with Huh-7 worked out at 198 µM; in the test with HepG2 [6], 161 µM; in test [18], 215 µM; in the test on Hep 3B2 it was 178 µM.
